DENV2 CPE rescue: inhibitors of DENV2 cytopathic effect, primary screen, cell-based, plate reader, single concentration | DENV2-infected cells, cytopathic effect rescue | CPE inhibition, % at 9.99 µM | actives 1.7% (n = 350,000); in the data active = CPE inhibition above about 20%, passing the limit was not always enough; inconclusive = no clear call, values can overlap the other calls; tested in BHK-21 cells;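 note: 0% = median of neutral control wells and 100% = median of positive control wells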
SIRT5 block: SIRT5 desuccinylase inhibitors, primary screen, biochemical, fluorescence imaging, single point, set 5. Purified SirT5, succinyl-peptide AMC, trypsin-coupled fluorescence. NAD-dependent protein deacylase sirtuin-5, mitochondrial (Homo sapiens), Q9NXA8. AID 652115, 2013. inhibition, % at 15 µM. actives 1.1% (n = 330,000); in the data active = inhibition above about 15%; inconclusive = no clear call, values can overlap the other calls
Target sequence (Q9NXA8 whole entry, looked up): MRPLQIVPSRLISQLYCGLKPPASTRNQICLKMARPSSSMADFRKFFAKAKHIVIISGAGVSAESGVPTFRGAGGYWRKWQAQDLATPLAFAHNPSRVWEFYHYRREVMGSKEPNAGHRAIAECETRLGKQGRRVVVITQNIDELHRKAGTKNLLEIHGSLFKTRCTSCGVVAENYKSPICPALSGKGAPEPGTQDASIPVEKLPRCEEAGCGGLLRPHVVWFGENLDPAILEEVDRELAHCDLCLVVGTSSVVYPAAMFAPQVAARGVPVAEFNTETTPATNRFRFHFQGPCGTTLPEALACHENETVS
FN deposition inh: inhibitors of fibronectin matrix deposition, primary screen, AH1F cells, Alexa488-fibronectin fluorescence, plate reader; actives 0.086% (n = 350,000); inhibition, % at 12.6 µM; AID 743247, 2014; AH1F fibroblasts, overnight;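 active = mean inhibition across replicates of 30% or more, regardless of how many single replicates reach that level; inconclusive = mean under 30% yet at least half of replicates reach 30%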;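 note: positive control wells lacked labelled fibronectin entirely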
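Material: AH1F fibroblasts assembling fluorescent fibronectin matrix; amount: 10000 AH1F cells/well; medium: DMEM, 2% serum; reagent: Alexa488-fibronectin, 24 nM final in well; dosing: single compound dose, delivered by pin transfer; incubation: 1 h adhesion, overnight exposure; detection: fluorescence after three HBSS washes, excitation 485 nm, emission 525 nm; measure: fibronectin deposition inhibition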
XiGFP reactiv: activators of inactive X chromosome reactivation, primary screen, imaging, XiGFP fibroblasts, GFP high-content imaging, set 2. XiGFP mouse fibroblasts, % GFP-positive cells imaging, 3 d; cells co-treated with 5-aza-dC sensitizer; scaled so ellipticine positive control = 100%. activation, % at 7.58 µM. actives 0.055% (n = 360,000);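 active = mean normalized replicate activation at least 10% and every replicate at or above 10%; inconclusive = only one of the two criteria met; inactive = mean below 10% and not all replicates reach 10%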;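 note: 0% = median of on-plate neutral control wells and 100% = ellipticine 6 µM median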
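Assay system: SV40-immortalized XiGFP fibroblast cells, line 68-5-11; buffer or medium: DMEM plus 5-aza-dC sensitizer; compound: one concentration, pinned; timing: compounds 3 days, fix/stain 15 min at room temperature; benchmarks: positive control ellipticine, 6 µM final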
ARNT TACC3 PPI: disruptors of ARNT/TACC3 protein interaction, primary screen, biochemical, AlphaScreen, single concentration; AlphaScreen His-ARNT PAS-B/GST-TACC3 binding, luminescence; TACC3 fragment carries E629A point mutation; actives 0.66% (n = 390,000); Transforming acidic coiled-coil-containing protein 3 (Homo sapiens), Q9Y6A5; inhibition, % at 9.99 µM;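 active = mean inhibition of replicates at least 50% and at least half of replicates each reaching 50%; inconclusive = half or more replicates reach 50% but mean below 50%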;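 note: 0% = complete ARNT plus TACC3 wells and 100% = ARNT alone without TACC3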
FGF22 binding: binders of human FGF22 protein, primary screen, FGF22 synaptogenesis inhibitor project, biophysical, thermal shift, single point; Fibroblast growth factor 22 (Homo sapiens), Q9HCT0; recombinant FGF22 thermal shift, SYPRO orange fluorescence; percent of sucrose octasulfate shift, DMSO zero; activity (Tm shift, normalised), % at 9.99 µM; actives 1.5% (n = 340,000); AID 651658, 2012;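 active = mean Tm shift, scaled 0 neutral to 100 positive control, at about 1.3% or above, every replicate too, limit read from the data; inconclusive = no clear call, values can overlap the other calls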
Target sequence (Q9HCT0 whole entry, looked up): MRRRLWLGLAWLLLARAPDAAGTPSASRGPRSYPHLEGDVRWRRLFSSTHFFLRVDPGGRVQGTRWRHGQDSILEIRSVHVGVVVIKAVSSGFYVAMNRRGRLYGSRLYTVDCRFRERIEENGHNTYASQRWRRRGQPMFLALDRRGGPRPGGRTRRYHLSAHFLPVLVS
Numbers without * were called inactive. In the library only some 3.8% were active in any assay of this set; here they are far more common.

How did C[C@H]1CN([C@@H](C)CO)C(=O)CCCn2cc(nn2)CO[C@H]1CN(C)C(=O)Oc1cccc2ccccc12 do in these assays?
FN deposition inh: 9; XiGFP reactiv: 0

What do the screens show for `Cc1cccc(OP(=O)(Nc2ccc(F)cc2)Oc2cccc(C)c2)c1`?
DENV2 CPE rescue: -2; SIRT5 block: 0; FN deposition inh: -7; XiGFP reactiv: 0; ARNT TACC3 PPI: -4; FGF22 binding: 43*

What do the screens show for `COC(=O)C1=C(c2cccc(OCc3ccccc3)c2)C[C@@H]2CC[C@H]1N2C(=O)NCCOc1ccccc1`?
DENV2 CPE rescue: 90*; XiGFP reactiv: 1; ARNT TACC3 PPI: 5; FGF22 binding: 0

How did CN(C)c1cccc(CN2CCN(c3ccccc3)CC2)c1 do in these assays?
DENV2 CPE rescue: 4; SIRT5 block: 15*; XiGFP reactiv: 0; FGF22 binding: 0

What do the screens show for `COC(=O)[C@@H]1[C@@H](CO)[C@@H]2Cn3c(ccc(-c4ccccc4F)c3=O)[C@H]1N2C(=O)C1CCC1`?
DENV2 CPE rescue: 2; SIRT5 block: -10; XiGFP reactiv: 0; ARNT TACC3 PPI: -2; FGF22 binding: 0

How did Cc1c(N=Nc2c(O)n(-c3ccc(Br)cc3)c(=O)[nH]c2=O)c(=O)n(-c2ccccc2)n1C do in these assays?
DENV2 CPE rescue: -5; SIRT5 block: 3; FN deposition inh: 0; XiGFP reactiv: 0; ARNT TACC3 PPI: 61*; FGF22 binding: 0

What do the screens show for `COC(=O)C1=C(c2ccc(F)cc2OCc2ccccc2)C[C@@H]2CC[C@H]1N2C(=O)N1CCC(O)(c2ccc(Cl)cc2)CC1`?
DENV2 CPE rescue: 77*; FN deposition inh: 2; XiGFP reactiv: -1; ARNT TACC3 PPI: 2; FGF22 binding: 0

How did CC[C@H](C)/C=C(C)/C=C/C1=CC2=C(Cl)C(=O)[C@@](C)(OC(C)=O)C(=O)C2=CO1 do in these assays?
ARNT TACC3 PPI: 0

Results for O=[N+]([O-])c1ccc(N(CCO)CCO)c2c1no[n+]2[O-] ?
DENV2 CPE rescue: 2; FN deposition inh: 27; XiGFP reactiv: 1; FGF22 binding: 0

How did O=C(O)[C@H]1[C@H](CO)[C@H]2Cn3c(ccc(-c4ccncc4)c3=O)[C@@H]1N2C(=O)C1CCCCC1 do in these assays?
DENV2 CPE rescue: -2; SIRT5 block: -54; FN deposition inh: 10; XiGFP reactiv: 0; ARNT TACC3 PPI: 10; FGF22 binding: 0

Results for Cc1ccccc1C(=O)NCCN1CCC2(CC1)C(=O)NCN2c1ccccc1 ?
DENV2 CPE rescue: -1; SIRT5 block: 0; FN deposition inh: -8; XiGFP reactiv: 0; FGF22 binding: 0

Results for CCC(C)/C=C(C)/C=C/C1=CC2=C(Cl)C(=O)C(C)(OC(C)=O)C(=O)C2=CO1 (centres undefined) ?
ARNT TACC3 PPI: 49*

What do the screens show for `C=CCN(CC=C)Cc1c[nH]c2ccccc12`?
DENV2 CPE rescue: -2; SIRT5 block: 0; FGF22 binding: 0

Results for CN1C(=O)C(=Cc2ccccc2OCc2ccc(Cl)cc2)C(=O)N(C)C1=O ?
DENV2 CPE rescue: -4; SIRT5 block: 112*; FN deposition inh: -5; XiGFP reactiv: 0; ARNT TACC3 PPI: 8; FGF22 binding: 0

Source: PubChem BioAssay
